Experimental data from ChEMBL document CHEMBL5038571, “Design and Synthesis of EZH2-Based PROTACs to Degrade the PRC2 Complex for Targeting the Noncatalytic Activity of EZH2” (J Med Chem, 2021).
The source made the active and inactive calls. No cut-off for these calls is given here.

Target: Protein cereblon/Histone-lysine N-methyltransferase EZH2 (Homo sapiens) (UniProt Q15910+Q96SW2)
Experiment: PROTAC activity at CRBN E3 ligase/EZH2 in PRC2 complex in human LNCaP cells assessed as induction of RbAp48 degradation by measuring reduction in RbAp48 protein level at 1 uM incubated for 48 hrs by Western blot analysis
Type: cell-based
Procedure, shortened: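 Cancer cell lines exposed to 1 μM compound for 48 h. Lysates immunoblotted (SDS-PAGE, nitrocellulose, 5% milk block, primary antibody overnight at 4 °C) for EZH2, SUZ12, EED, RbAp48 and H3K27me3. Bands quantified by densitometry and normalized to GAPDH.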

Chain of Protein cereblon/Histone-lysine N-methyltransferase EZH2 (Homo sapiens) (Q15910 whole entry, looked up): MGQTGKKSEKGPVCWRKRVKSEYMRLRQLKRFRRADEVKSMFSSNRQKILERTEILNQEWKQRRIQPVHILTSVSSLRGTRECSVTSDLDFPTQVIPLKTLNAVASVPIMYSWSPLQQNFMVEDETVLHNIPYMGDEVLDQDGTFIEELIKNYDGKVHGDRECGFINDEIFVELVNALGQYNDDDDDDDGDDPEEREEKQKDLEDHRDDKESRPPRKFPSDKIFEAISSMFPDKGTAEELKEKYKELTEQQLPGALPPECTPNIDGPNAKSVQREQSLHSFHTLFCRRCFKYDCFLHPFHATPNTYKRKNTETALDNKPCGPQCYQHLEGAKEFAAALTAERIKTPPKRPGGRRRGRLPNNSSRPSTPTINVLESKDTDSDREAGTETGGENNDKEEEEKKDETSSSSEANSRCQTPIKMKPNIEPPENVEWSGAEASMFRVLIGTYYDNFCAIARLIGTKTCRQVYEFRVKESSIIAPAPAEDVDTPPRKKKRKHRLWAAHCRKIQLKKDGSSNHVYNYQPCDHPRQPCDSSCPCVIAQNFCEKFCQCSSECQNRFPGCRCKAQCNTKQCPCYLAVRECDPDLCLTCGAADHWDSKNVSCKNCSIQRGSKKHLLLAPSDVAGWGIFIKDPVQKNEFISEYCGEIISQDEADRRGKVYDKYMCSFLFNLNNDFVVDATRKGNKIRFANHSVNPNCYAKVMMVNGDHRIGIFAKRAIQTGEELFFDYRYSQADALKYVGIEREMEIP
Chain of Protein cereblon/Histone-lysine N-methyltransferase EZH2 (Homo sapiens) (Q96SW2 whole entry, looked up): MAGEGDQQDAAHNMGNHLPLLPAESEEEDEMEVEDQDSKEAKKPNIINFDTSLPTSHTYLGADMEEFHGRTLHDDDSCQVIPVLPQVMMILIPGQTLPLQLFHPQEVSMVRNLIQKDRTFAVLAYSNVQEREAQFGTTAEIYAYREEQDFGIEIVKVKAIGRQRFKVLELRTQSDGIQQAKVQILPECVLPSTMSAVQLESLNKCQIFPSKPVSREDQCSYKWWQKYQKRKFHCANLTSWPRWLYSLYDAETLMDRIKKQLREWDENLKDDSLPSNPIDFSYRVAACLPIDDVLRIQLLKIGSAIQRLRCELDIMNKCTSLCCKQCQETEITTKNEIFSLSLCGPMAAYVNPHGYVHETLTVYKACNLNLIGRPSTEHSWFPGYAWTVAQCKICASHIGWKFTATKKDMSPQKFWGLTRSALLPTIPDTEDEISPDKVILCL

- Activity: Active
SMILES: CCN(c1cc(-c2ccc(CN3CCN(CCCCCCCOc4cccc5c4C(=O)N(C4CCC(=O)NC4=O)C5=O)CC3)cc2)cc(C(=O)NCc2c(C)cc(C)[nH]c2=O)c1C)C1CCOCC1 (stereo unspecified)
